Assay results: ChEMBL document CHEMBL1147655, “Design and synthesis of 8-octyl-benzolactam-V9, a selective activator for protein kinase C epsilon and eta” (J Med Chem, 2006)
pKi: −log10 of the molar value.

What was measured:
[1] = molecular target: T1, Protein kinase C alpha type (Homo sapiens, UniProt P17252); experiment: Displacement of [3H]phorbol 12,13-dibutyrate from PKC alpha-C1A
[2] = molecular target: T2, Protein kinase C eta type (Homo sapiens, UniProt P24723); experiment: Displacement of [3H]phorbol 12,13-dibutyrate from PKC eta-C1A
T2 sequence (P24723 whole entry): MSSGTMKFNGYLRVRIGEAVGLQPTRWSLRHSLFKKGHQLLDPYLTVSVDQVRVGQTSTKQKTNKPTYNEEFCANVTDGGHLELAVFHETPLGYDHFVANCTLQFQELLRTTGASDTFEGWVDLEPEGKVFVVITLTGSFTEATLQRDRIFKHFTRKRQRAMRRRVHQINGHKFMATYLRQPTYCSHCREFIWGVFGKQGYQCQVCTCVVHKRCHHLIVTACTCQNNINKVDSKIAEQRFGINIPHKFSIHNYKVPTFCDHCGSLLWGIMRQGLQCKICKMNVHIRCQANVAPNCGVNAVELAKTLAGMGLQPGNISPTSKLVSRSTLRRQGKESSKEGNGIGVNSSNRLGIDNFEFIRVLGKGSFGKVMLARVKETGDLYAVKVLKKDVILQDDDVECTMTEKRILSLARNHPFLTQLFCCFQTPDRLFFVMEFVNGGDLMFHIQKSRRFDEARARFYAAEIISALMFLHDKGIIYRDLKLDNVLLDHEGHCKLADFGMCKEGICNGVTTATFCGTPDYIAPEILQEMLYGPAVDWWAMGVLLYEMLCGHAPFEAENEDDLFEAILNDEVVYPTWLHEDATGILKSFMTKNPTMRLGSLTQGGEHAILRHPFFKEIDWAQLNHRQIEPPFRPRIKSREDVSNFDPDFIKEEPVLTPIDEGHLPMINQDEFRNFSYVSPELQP

[3] = molecular target: T3, Protein kinase C gamma type (Homo sapiens, UniProt P05129); experiment: Displacement of [3H]phorbol 12,13-dibutyrate from PKC gamma-C1A
[4] = molecular target: T3, Protein kinase C gamma type; experiment: Induction of GFP-tagged PKC gamma translocation in HeLa cells measured as ratio of fluorescence intensity in plasma membrane to cytosol at 10 uM; type: cell-based
In short: (§1)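 HeLa cells transfected with GFP-fused PKC isozyme, cultured 16-48 h, then medium switched to HEPES buffer (135 mM NaCl, 5.4 mM KCl, 1 mM MgCl2, 1.8 mM CaCl2, 5 mM HEPES, 10 mM glucose, pH 7.3). Compound added at stated final concentration, 37 °C; confocal time series (488 nm excitation, 505-550 nm emission). R = membrane/mean cytosolic intensity from line profiles; maximum R reported, SD of at least three measurements.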

[5] = molecular target: Protein kinase C theta type (Homo sapiens, UniProt Q04759); experiment: Displacement of [3H]phorbol 12,13-dibutyrate from PKC theta-C1B
[6] = molecular target: T4, Protein kinase C delta type (Homo sapiens, UniProt Q05655); experiment: Induction of GFP-tagged PKC delta translocation in HeLa cells measured as ratio of fluorescence intensity in plasma membrane to cytosol at 10 uM; type: cell-based; in short: as §1
Target sequence in this assay (Q05655 whole entry, looked up): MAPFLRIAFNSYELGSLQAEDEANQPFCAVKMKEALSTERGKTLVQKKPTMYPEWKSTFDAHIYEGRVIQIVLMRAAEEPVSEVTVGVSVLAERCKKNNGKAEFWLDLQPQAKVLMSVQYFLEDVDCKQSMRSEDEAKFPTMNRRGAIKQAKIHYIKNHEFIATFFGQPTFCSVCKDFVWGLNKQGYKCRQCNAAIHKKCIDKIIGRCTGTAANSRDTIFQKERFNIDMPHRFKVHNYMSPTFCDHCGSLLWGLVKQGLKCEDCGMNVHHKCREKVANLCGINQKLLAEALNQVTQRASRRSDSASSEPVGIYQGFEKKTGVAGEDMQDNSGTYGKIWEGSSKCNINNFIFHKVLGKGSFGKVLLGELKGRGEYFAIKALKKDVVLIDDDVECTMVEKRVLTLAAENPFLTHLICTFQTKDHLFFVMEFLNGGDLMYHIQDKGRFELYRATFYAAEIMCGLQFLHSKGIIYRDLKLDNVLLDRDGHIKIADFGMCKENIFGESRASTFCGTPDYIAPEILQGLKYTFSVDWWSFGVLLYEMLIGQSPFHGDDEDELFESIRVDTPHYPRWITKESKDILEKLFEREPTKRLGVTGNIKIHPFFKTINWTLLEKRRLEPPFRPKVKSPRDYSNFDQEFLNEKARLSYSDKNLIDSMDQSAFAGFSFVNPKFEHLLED

[7] = molecular target: T5, Protein kinase C beta type (Homo sapiens, UniProt P05771); experiment: Displacement of [3H]phorbol 12,13-dibutyrate from PKC beta-C1B
[8] = molecular target: T6, Protein kinase C epsilon type (Homo sapiens) (UniProt Q02156); experiment: Induction of GFP-tagged PKC epsilon translocation in HeLa cells measured as ratio of fluorescence intensity in plasma membrane to cytosol at 1 uM; type: cell-based; in short: as §1
T6 sequence (whole entry): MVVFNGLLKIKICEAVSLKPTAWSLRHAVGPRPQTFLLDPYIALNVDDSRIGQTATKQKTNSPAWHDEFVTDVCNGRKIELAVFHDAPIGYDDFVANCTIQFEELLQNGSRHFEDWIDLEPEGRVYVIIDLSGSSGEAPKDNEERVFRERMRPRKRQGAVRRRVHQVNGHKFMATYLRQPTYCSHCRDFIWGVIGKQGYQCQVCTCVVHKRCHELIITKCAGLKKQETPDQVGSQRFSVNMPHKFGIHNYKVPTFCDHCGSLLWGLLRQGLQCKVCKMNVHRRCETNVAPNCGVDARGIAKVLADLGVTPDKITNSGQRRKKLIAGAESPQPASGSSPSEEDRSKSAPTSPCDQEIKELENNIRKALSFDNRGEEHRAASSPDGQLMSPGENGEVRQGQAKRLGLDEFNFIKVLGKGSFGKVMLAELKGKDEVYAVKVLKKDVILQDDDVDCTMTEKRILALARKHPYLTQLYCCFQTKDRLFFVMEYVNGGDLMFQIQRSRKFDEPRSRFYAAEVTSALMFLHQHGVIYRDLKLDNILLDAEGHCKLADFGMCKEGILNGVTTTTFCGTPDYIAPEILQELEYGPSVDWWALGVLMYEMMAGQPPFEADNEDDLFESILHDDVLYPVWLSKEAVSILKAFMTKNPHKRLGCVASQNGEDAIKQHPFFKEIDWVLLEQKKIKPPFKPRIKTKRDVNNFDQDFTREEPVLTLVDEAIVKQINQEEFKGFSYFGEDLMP

[9] = molecular target: T2, Protein kinase C eta type; experiment: Induction of GFP-tagged PKC eta translocation in HeLa cells measured as ratio of fluorescence intensity in plasma membrane to cytosol at 10 uM; type: cell-based; in short: as §1
[10] = molecular target: T6, Protein kinase C epsilon type (Homo sapiens); experiment: Induction of GFP-tagged PKC epsilon translocation in HeLa cells measured as ratio of fluorescence intensity in plasma membrane to cytosol at 10 uM; type: cell-based; in short: as §1
[11] = molecular target: T6, Protein kinase C epsilon type (Homo sapiens); experiment: Induction of GFP-tagged PKC epsilon translocation in HeLa cells measured as ratio of fluorescence intensity in plasma membrane to cytosol at 0.5 uM; type: cell-based; in short: as §1
[12] = molecular target: T5, Protein kinase C beta type; experiment: Induction of GFP-tagged PKC beta translocation in HeLa cells measured as ratio of fluorescence intensity in plasma membrane to cytosol at 10 uM; type: cell-based; in short: as §1
Target sequence in this assay (P05771 2-671 limits assumed): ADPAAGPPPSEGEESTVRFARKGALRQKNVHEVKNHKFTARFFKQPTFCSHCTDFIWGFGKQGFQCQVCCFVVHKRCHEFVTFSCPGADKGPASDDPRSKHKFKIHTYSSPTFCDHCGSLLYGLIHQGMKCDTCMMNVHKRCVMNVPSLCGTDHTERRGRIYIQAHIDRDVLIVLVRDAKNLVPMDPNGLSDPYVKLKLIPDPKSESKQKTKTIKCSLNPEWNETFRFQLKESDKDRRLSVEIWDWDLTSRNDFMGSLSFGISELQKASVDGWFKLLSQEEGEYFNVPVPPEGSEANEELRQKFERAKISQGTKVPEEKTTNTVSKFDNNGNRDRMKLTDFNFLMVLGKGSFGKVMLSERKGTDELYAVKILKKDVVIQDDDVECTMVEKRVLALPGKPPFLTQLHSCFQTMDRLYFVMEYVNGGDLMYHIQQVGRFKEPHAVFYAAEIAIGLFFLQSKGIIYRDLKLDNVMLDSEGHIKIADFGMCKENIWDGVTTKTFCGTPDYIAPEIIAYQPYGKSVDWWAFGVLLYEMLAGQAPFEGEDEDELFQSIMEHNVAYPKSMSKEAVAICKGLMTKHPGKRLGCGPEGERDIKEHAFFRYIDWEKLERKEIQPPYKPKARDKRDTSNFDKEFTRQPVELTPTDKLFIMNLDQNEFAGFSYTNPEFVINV

[13] = molecular target: T4, Protein kinase C delta type; experiment: Displacement of [3H]phorbol 12,13-dibutyrate from PKC delta-C1B
Target sequence in this assay (Q05655 whole entry): as the sequence (Q05655 whole entry, looked up) above

[14] = molecular target: T7, Protein kinase C epsilon type (Homo sapiens, UniProt Q02156); experiment: Displacement of [3H]phorbol 12,13-dibutyrate from PKC epsilon-C1A
T7 sequence (Q02156 whole entry): T6 sequence (whole entry)

[15] = molecular target: T1, Protein kinase C alpha type; experiment: Induction of GFP-tagged PKC alpha translocation in HeLa cells measured as ratio of fluorescence intensity in plasma membrane to cytosol at 10 uM; type: cell-based; in short: as §1
[16] = molecular target: T7, Protein kinase C epsilon type; experiment: Displacement of [3H]phorbol 12,13-dibutyrate from PKC epsilon-C1B
[17] = molecular target: T5, Protein kinase C beta type; experiment: Displacement of [3H]phorbol 12,13-dibutyrate from PKC beta-C1A
[18] = molecular target: T2, Protein kinase C eta type; experiment: Induction of GFP-tagged PKC eta translocation in HeLa cells measured as ratio of fluorescence intensity in plasma membrane to cytosol at 0.5 uM; type: cell-based; in short: as §1
[19] = molecular target: T2, Protein kinase C eta type; experiment: Induction of GFP-tagged PKC eta translocation in HeLa cells measured as ratio of fluorescence intensity in plasma membrane to cytosol at 1 uM; type: cell-based; in short: as §1
[20] = molecular target: T3, Protein kinase C gamma type; experiment: Displacement of [3H]phorbol 12,13-dibutyrate from PKC gamma-C1B
[21] = molecular target: T1, Protein kinase C alpha type; experiment: Displacement of [3H]phorbol 12,13-dibutyrate from PKC alpha-C1B
[22] = molecular target: T4, Protein kinase C delta type; experiment: Displacement of [3H]phorbol 12,13-dibutyrate from PKC delta-C1A
Target sequence in this assay (Q05655 whole entry): as the sequence (Q05655 whole entry, looked up) above

[23] = molecular target: T2, Protein kinase C eta type; experiment: Displacement of [3H]phorbol 12,13-dibutyrate from PKC eta-C1B
[24] = molecular target: T3, Protein kinase C gamma type; experiment: Induction of GFP-tagged PKC gamma translocation in HeLa cells measured as ratio of fluorescence intensity in plasma membrane to cytosol at 1 uM; type: cell-based; in short: as §1
[25] = molecular target: T4, Protein kinase C delta type; experiment: Induction of GFP-tagged PKC delta translocation in HeLa cells measured as ratio of fluorescence intensity in plasma membrane to cytosol at 1 uM; type: cell-based; in short: as §1
Target sequence in this assay (Q05655 whole entry, looked up): as the sequence (Q05655 whole entry, looked up) above

[26] = molecular target: T1, Protein kinase C alpha type; experiment: Induction of GFP-tagged PKC alpha translocation in HeLa cells measured as ratio of fluorescence intensity in plasma membrane to cytosol at 1 uM; type: cell-based; in short: as §1
[27] = molecular target: T5, Protein kinase C beta type; experiment: Induction of GFP-tagged PKC beta translocation in HeLa cells measured as ratio of fluorescence intensity in plasma membrane to cytosol at 0.5 uM; type: cell-based; in short: as §1
Target sequence in this assay (P05771 2-671 limits assumed): as the sequence (P05771 2-671 limits assumed) above

[28] = molecular target: T5, Protein kinase C beta type; experiment: Induction of GFP-tagged PKC beta translocation in HeLa cells measured as ratio of fluorescence intensity in plasma membrane to cytosol at 1 uM; type: cell-based; in short: as §1
Target sequence in this assay (P05771 2-671 limits assumed): as above

Row | Ratio [4] | Ratio [6] | Ratio [8] | Ratio [9] | Ratio [10] | Ratio [11] | Ratio [12] | Ratio [15] | Ratio [18] | Ratio [19] | Structure (SMILES) | other results
1 | 0.97 | 0.95 | 1.66 | 1.72 | 1.96 | 1.65 | 0.97 | 0.98 | 0.97 | 1.46 | CCCCCCCCc1cccc2c1CC[C@@H](CO)NC(=O)[C@H](C(C)C)N2C | pKi [1]: < 5.00; pKi [2]: < 5.00; pKi [3]: < 5.00; pKi [5]: 6.54; pKi [7]: < 5.00; pKi [13]: 6.67; pKi [14]: < 5.00; pKi [16]: 6.29; pKi [17]: < 5.00; pKi [20]: 5.28; pKi [21]: < 5.00; pKi [22]: < 5.00; pKi [23]: 6.84
2 | 1.53 | 2.41 | 2.73 | 1.92 | 4.29 | 2.42 | 2.38 | 1.79 | 1.01 | 1.84 | CCCCCCN1C[C@H]2C[C@@H](CO)NC(=O)[C@H](C(C)C)N(C)c3cccc1c32 | Ratio [24]: 0.96; Ratio [25]: 0.9; Ratio [26]: 0.97; Ratio [27]: 0.95; Ratio [28]: 2.39
